Assay results reported in ChEMBL document CHEMBL4229352, “Synthesis, antileishmanial activity and mechanism of action studies of novel β-carboline-1,3,5-triazine hybrids” (Eur J Med Chem, 2018).
Active and inactive are the calls of the source. No cut-off for these calls is given here.

Experiments:
[1] = tested on: Leishmania amazonensis; experiment: Antileishmanial activity against promastigote forms of Leishmania amazonensis after 72 hrs by XTT/PMS dye based spectrophotometric analysis; type: functional, organism-based
Outline: (§1)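 Log-phase parasites (promastigotes 48 h, axenic amastigotes 72 h) plated at the printed density with increasing compound concentrations; 72 h at 25 °C (promastigotes) or 32 °C (axenic amastigotes). XTT/PMS (0.5 and 0.3 mg/mL) added in the dark, absorbance at 450 nm after 4 h; IC50 versus negative control by regression. Mean ± SD of at least three independent experiments.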

[2] = Cytotoxicity against mouse J774A1 cells assessed as reduction in cell viability after 48 hrs by MTT assay; type: cell-based, J774.A1
Outline: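 J774-A1 macrophages in RPMI 1640 with 10% FBS, plated and left 24 h at 37 °C, 5% CO2. Supernatant then replaced by increasing compound concentrations for 48 h. After a PBS wash, MTT (2 mg/mL) was added for 4 h at 25 °C in the dark, formazan dissolved in DMSO, absorbance read at 570 nm. CC50 by regression versus negative control; at least three experiments.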

[3] = Selectivity index, ratio of CC50 for mouse J774A1 cells to IC50 for promastigote forms of Leishmania amazonensis; type: toxicity; conditions: read-out: Ratio CC50/IC50
Outline: (§2)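 Selectivity index calculated as CC50 in J774-A1 macrophages (48 h MTT) divided by IC50 for L. amazonensis promastigotes or axenic amastigotes (72 h XTT/PMS).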

[4] = tested on: Leishmania amazonensis; experiment: Antileishmanial activity against axenic amastigote forms of Leishmania amazonensis after 72 hrs by XTT/PMS dye based spectrophotometric analysis; type: functional, organism-based; outline: as §1
[5] = Selectivity index, ratio of CC50 for mouse J774A1 cells to IC50 for axenic amastigote forms of Leishmania amazonensis; type: toxicity; conditions: read-out: Ratio CC50/IC50; outline: as §2
[6] = tested on: Leishmania amazonensis; experiment: Antileishmanial activity against promastigote forms of Leishmania amazonensis MHOM/BR/75/Josefa after 72 hrs by haemocytometry; type: functional, organism-based
[7] = Selectivity index, ratio of CC50 for mouse J774.G8 cells to IC50 for promastigote forms of Leishmania amazonensis MHOM/BR/75/Josefa; type: toxicity; conditions: read-out: Ratio CC50/IC50
[8] = tested on: Leishmania amazonensis; experiment: Induction of ultrastructural alteration in promastigote forms of Leishmania amazonensis assessed as ultrastructural alteration in mitochondrial membrane at 6.2 uM after 24 hrs by transmission electron microscopic analysis; type: functional, organism-based
Outline: (§3)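 Promastigotes (1 x 10^6/mL) exposed to 6.2 μM for 24, 48 or 72 h at 25 °C alongside untreated controls. Fixed in 2.5% glutaraldehyde in 0.1 M cacodylate buffer. For TEM, post-fixed 1 h in 1% OsO4 with 0.8% potassium ferrocyanide in cacodylate buffer. For SEM, samples were gold-coated before viewing.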

[9] = tested on: Leishmania amazonensis; experiment: Induction of ultrastructural alteration in promastigote forms of Leishmania amazonensis assessed as ultrastructural alteration in plasma membrane at 6.2 uM after 24 hrs by transmission electron microscopic analysis; type: functional, organism-based; outline: as §3
[10] = tested on: Leishmania amazonensis; experiment: Induction of ultrastructural alteration in promastigote forms of Leishmania amazonensis assessed as formation of storage-lipid bodies at 6.2 uM after 48 hrs by transmission electron microscopic analysis; type: functional, organism-based; outline: as §3
[11] = tested on: Leishmania amazonensis; experiment: Induction of ultrastructural alteration in promastigote forms of Leishmania amazonensis assessed as formation of mitochondrial swelling at 6.2 uM after 48 hrs by transmission electron microscopic analysis; type: functional, organism-based; outline: as §3
[12] = tested on: Leishmania amazonensis; experiment: Induction of ultrastructural alteration in promastigote forms of Leishmania amazonensis assessed as alteration in plasma membrane at 6.2 uM after 48 hrs by transmission electron microscopic analysis; type: functional, organism-based; outline: as §3
[13] = tested on: Leishmania amazonensis; experiment: Induction of ultrastructural alteration in promastigote forms of Leishmania amazonensis assessed as alteration in flagellar pocket with vacuoles at 6.2 uM after 72 hrs by transmission electron microscopic analysis; type: functional, organism-based; outline: as §3
[14] = tested on: Leishmania amazonensis; experiment: Induction of ultrastructural alteration in promastigote forms of Leishmania amazonensis assessed as formation of mitochondrial swelling at 6.2 uM after 72 hrs by transmission electron microscopic analysis; type: functional, organism-based; outline: as §3
[15] = tested on: Leishmania amazonensis; experiment: Induction of morphological alteration in promastigote forms of Leishmania amazonensis assessed as cell rounding at 6.2 uM after 24 to 72 hrs by scanning electron microscopic analysis; type: functional, organism-based; outline: as §3
[16] = tested on: Leishmania amazonensis; experiment: Induction of morphological alteration in promastigote forms of Leishmania amazonensis assessed as reduction in cell volume at 6.2 uM after 24 to 72 hrs by scanning electron microscopic analysis; type: functional, organism-based; outline: as §3
[17] = tested on: Leishmania amazonensis; experiment: Induction of ROS generation in promastigote forms of Leishmania amazonensis at IC50 after 24 hrs by H2DCFDA staining based spectrofluorometric analysis relative to control; type: functional
[18] = tested on: Leishmania amazonensis; experiment: Induction of ROS generation in promastigote forms of Leishmania amazonensis at IC90 after 24 hrs by H2DCFDA staining based spectrofluorometric analysis relative to control; type: functional
[19] = tested on: Leishmania amazonensis; experiment: Induction of lipid body storage in promastigote forms of Leishmania amazonensis at IC50 after 24 hrs by nile red staining based fluorescence assay relative to control; type: functional
[20] = tested on: Leishmania amazonensis; experiment: Induction of lipid body storage in promastigote forms of Leishmania amazonensis at IC90 after 24 hrs by nile red staining based fluorescence assay relative to control; type: functional
[21] = tested on: Leishmania amazonensis; experiment: Induction of ROS generation in promastigote forms of Leishmania amazonensis at IC50 to IC90 uM after 24 hrs in presence of NAC by H2DCFDA staining based spectrofluorometric analysis; type: functional, organism-based
[22] = tested on: Leishmania amazonensis; experiment: Antileishmanial activity against axenic amastigote forms of Leishmania amazonensis MHOM/BR/75/Josefa after 72 hrs by haemocytometry; type: functional, organism-based

| SMILES | IC50 [1] [µM] | CC50 at 48 h [2] [µM] | selectivity ratio [3] | also measured |
| --- | --- | --- | --- | --- |
| CC(C)Nc1nc(NNC(=O)c2cc3c([nH]c4ccccc43)c(-c3ccccc3Cl)n2)nc(NC(C)C)n1 | > 100 | – | – | – |
| CC(C)Nc1nc(NCCNC(=O)c2cc3c([nH]c4ccccc43)c(-c3cccc([N+](=O)[O-])c3)n2)nc(NC(C)C)n1 | 44.6 | 86.3 | 1.9 | – |
| O=C(NNc1nc(Cl)nc(Cl)n1)c1cc2c([nH]c3ccccc32)c(-c2ccc(F)cc2)n1 | > 100 | – | – | – |
| O=C(NNc1nc(Cl)nc(Cl)n1)c1cc2c([nH]c3ccccc32)c(-c2ccccc2)n1 | 43.3 | 94.5 | 2.2 | IC50 [4]: 1.1 µM; selectivity ratio [5]: 85.9 |
| CN1CCN(c2nc(NCCNC(=O)c3cc4c([nH]c5ccccc54)c(-c4ccccc4)n3)nc(N3CCN(C)CC3)n2)CC1 | > 100 | – | – | – |
| CC(C)Nc1nc(NCCNC(=O)c2cc3c([nH]c4ccccc43)c(-c3ccccc3)n2)nc(NC(C)C)n1 | 7.5 | 98.1 | 13.1 | IC50 [4]: 35 µM; selectivity ratio [5]: 2.8 |
| O=C(NCCNc1nc(NC2CCCCC2)nc(NC2CCCCC2)n1)c1cc2c([nH]c3ccccc32)c(-c2ccccc2)n1 | > 100 | – | – | – |
| O=C(NCCCCCCNc1nc(Cl)nc(Cl)n1)c1cc2c([nH]c3ccccc32)c(-c2ccccc2)n1 | > 100 | – | – | – |
| O=C(NNc1nc(Cl)nc(Cl)n1)c1cc2c([nH]c3ccccc32)c(-c2ccccc2Cl)n1 | 34.1 | 22 | 0.6 | – |
| CCCCNC(=O)c1cc2c([nH]c3ccccc32)c(-c2ccc(OC)cc2)n1 | – | – | – | IC50 [6]: 0.25 µM; selectivity ratio [7]: 2080 |
| CC(C)Nc1nc(NNC(=O)c2cc3c([nH]c4ccccc43)c(-c3ccc(F)cc3)n2)nc(NC(C)C)n1 | 43.4 | 50 | 1.2 | – |
| CC(C)Nc1nc(NCCNC(=O)c2cc3c([nH]c4ccccc43)c(-c3ccccc3Cl)n2)nc(NC(C)C)n1 | > 100 | – | – | – |
| CCCCCCCCCCCCCCCCOP(=O)([O-])OCC[N+](C)(C)C [MILTEFOSINE] | 18.5 | 40.5 | 2.2 | IC50 [4]: 2.4 µM; selectivity ratio [5]: 16.9 |
| COc1ccc(-c2nc(C(=O)NNc3nc(NC(C)C)nc(NC(C)C)n3)cc3c2[nH]c2ccccc23)cc1 | > 100 | – | – | – |
| COc1ccc(-c2nc(C(=O)NCCNc3nc(Cl)nc(Cl)n3)cc3c2[nH]c2ccccc23)cc1 | 67.5 | 201 | 3 | IC50 [4]: 1 µM; selectivity ratio [5]: 201 |
| O=C(NCCNc1nc(Cl)nc(Cl)n1)c1cc2c([nH]c3ccccc32)c(-c2ccc(F)cc2)n1 | > 100 | – | – | – |
| O=C(NCCNc1nc(Cl)nc(Cl)n1)c1cc2c([nH]c3ccccc32)c(-c2ccccc2)n1 | 30.9 | 135 | 4.4 | IC50 [4]: 1.9 µM; selectivity ratio [5]: 70.8 |
| NNc1nc(NN)nc(NCCNC(=O)c2cc3c([nH]c4ccccc43)c(-c3ccccc3)n2)n1 | > 100 | – | – | – |
| COc1ccc(-c2nc(C(=O)NCCNc3nc(NC(C)C)nc(NC(C)C)n3)cc3c2[nH]c2ccccc23)cc1 | 6.2 | 146 | 23.5 | IC50 [4]: 1.2 µM; selectivity ratio [5]: 121; Activity [8]: Active; Activity [9]: Active; Activity [10]: Active; Activity [11]: Active; Activity [12]: Active; Activity [13]: Active; Activity [14]: Active; Activity [15]: Active; Activity [16]: Active; Activity [17]: 81.9%; Activity [18]: 184.8%; Activity [19]: 9%; Activity [20]: 428.6%; Activity [21]: Active |
| O=C(NCCNc1nc(Cl)nc(Cl)n1)c1cc2c([nH]c3ccccc32)c(-c2cccc([N+](=O)[O-])c2)n1 | 5.1 | 83.1 | 16.3 | IC50 [4]: 1.1 µM; selectivity ratio [5]: 75.5 |
| CC(C)Nc1nc(NNC(=O)c2cc3c([nH]c4ccccc43)c(-c3ccccc3)n2)nc(NC(C)C)n1 | 39.7 | 103 | 2.6 | IC50 [4]: 32.5 µM; selectivity ratio [5]: 3.16 |
| COc1ccc(-c2nc(C(=O)NNc3nc(Cl)nc(Cl)n3)cc3c2[nH]c2ccccc23)cc1 | > 100 | – | – | – |
| O=C(NCCNc1nc(Cl)nc(Cl)n1)c1cc2c([nH]c3ccccc32)c(-c2ccccc2Cl)n1 | 7.6 | 28.5 | 3.8 | – |
| O=C(NCCNc1nc(NCc2ccccc2)nc(NCc2ccccc2)n1)c1cc2c([nH]c3ccccc32)c(-c2ccccc2)n1 | > 100 | – | – | – |
| O=C(NCCNc1nc(N2CCOCC2)nc(N2CCOCC2)n1)c1cc2c([nH]c3ccccc32)c(-c2ccccc2)n1 | > 100 | – | – | – |
| COc1ccc(-c2nc(C(=O)NCc3ccccc3)cc3c2[nH]c2ccccc23)cc1 | – | – | – | IC50 [6]: 2.6 µM; IC50 [22]: 1 µM |
| CC(C)Nc1nc(NCCNC(=O)c2cc3c([nH]c4ccccc43)c(-c3ccc(F)cc3)n2)nc(NC(C)C)n1 | > 100 | – | – | – |
